Experimental data taken from PMC4355043 (Bioorganic & medicinal chemistry letters, 2014).

Legend:
Type in all cases: cell-based
[1] = tested on: amphotropic murine leukemia virus (AMLV) Env pseudotyped HIV-1 virus; details: result in words
[2] = tested on: HIV-1 92UG037 (subtype A); test: replication of fully infectious virus in primary human PBMCs, isolate 92UG037; details: isolate 92UG037, subtype A
[3] = tested on: HIV-1 94US_33931 N (subtype B); details: isolate 94US_33931 N
Outline: (§1)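 Primary human PBMCs infected with fully infectious isolates from HIV-1 subtypes A, B, C and D, plus one HIV-2 isolate, to measure inhibition of viral replication. Toxicity to the same PBMCs was assessed concomitantly with an MTS assay. IC50 is the half-maximal inhibitory concentration and TC50 the half-maximal toxic concentration. Antiviral index is calculated as TC50/IC50.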

[4] = tested on: HIV-1 99UG_A07412M1 (subtype D); details: isolate 99UG_A07412M1, subtype D
Outline: as §1

[5] = tested on: HIV-2CDC310319; test: replication of fully infectious virus in primary human PBMCs, HIV-2 isolate; details: result in words
Outline: as §1

[6] = tested on: primary human peripheral blood mononuclear cells (PBMCs); test: toxicity to PBMCs using an MTS assay; details: run concomitantly with each isolate
Outline: as §1

[7] = tested on: HIV-1 98US_MSC5016 (subtype C); details: isolate 98US_MSC5016, subtype C
[8] = tested on: HIV-1 91US004 (subtype B); test: replication of fully infectious virus in primary human PBMCs, isolate 91US004; details: isolate 91US004, subtype B
Outline: as §1

| Structure (SMILES) | inhibition of AMLV-pseudotyped HIV-1 (specificity) [1] | Antiviral index (TC50/IC50) [2] | Antiviral index (TC50/IC50) [3] | Antiviral index (TC50/IC50) [4] | effect on the replication of an HIV-2 isolate [5] | C50 (half-maximal toxic concentration) [6] [MM] | Antiviral index (TC50/IC50) [7] | Antiviral index (TC50/IC50) [8] |
| --- | --- | --- | --- | --- | --- | --- | --- | --- |
| COc1cnc(Cl)c2[nH]cc(C(=O)C(=O)N3CC4CN(C(=O)c5ccccc5)CC4C3)c12 (stereo not drawn) [SC07] | no inhibition | – | – | – | – | – | – | – |
| COc1ncc(OC)c2c(C(=O)C(=O)N3CC4CN(C(=O)c5ccccc5)CC4C3)c[nH]c12 (stereo not drawn) [SC08] | no inhibition | – | – | – | – | – | – | – |
| COc1cnc(-n2cnc(C)n2)c2[nH]cc(C(=O)C(=O)N3CC4CN(C(=O)C5=CCCCC5)CC4C3)c12 (stereo not drawn) [SC26] | – | >3.97 | > 166,666 | >204 | no effect | >100 | >25.6 | >513 |
